Measured values from ChEMBL document CHEMBL1128172, “Structure-activity relationships of cyclic pentapeptide endothelin A receptor antagonists” (J Med Chem, 1995).
In brackets after ≈: the same amount, converted by molar mass. Where a SMILES comes first, the peptide text is derived from it.

Columns and labels:
[1] = Solubility in saline; assay type: physicochemical; conditions: for solubility: saline, read-out: S
Method in brief: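 Measured on the sodium salts, dissolved in saline.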

Endothelin-1 receptor [2] = biological target: T1, Endothelin-1 receptor (Sus scrofa, UniProt Q29010); assay: The compound was tested for binding inhibitory activity against Endothelin A receptor from porcine aortic smooth muscle membranes.
T1 sequence (Q29010 whole entry): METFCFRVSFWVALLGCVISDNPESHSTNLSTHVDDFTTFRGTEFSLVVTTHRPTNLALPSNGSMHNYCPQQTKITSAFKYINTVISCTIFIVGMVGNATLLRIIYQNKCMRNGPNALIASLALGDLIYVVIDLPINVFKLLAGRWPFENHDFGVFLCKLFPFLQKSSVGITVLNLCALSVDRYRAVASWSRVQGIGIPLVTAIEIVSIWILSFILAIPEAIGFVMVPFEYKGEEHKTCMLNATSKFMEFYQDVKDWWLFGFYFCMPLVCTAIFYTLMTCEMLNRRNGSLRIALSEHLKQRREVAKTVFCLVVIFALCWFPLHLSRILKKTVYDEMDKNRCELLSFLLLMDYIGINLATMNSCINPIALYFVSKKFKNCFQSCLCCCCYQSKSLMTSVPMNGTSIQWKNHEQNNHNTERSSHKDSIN

Sus scrofa = organism: Sus scrofa; assay: Anti vasoconstriction activity was evaluated in isolated porcine coronary arteries; assay type: functional; conditions: read-out: pA2 (converted)
[3] = biological target: T2, Endothelin receptor type B (Sus scrofa, UniProt P35463); assay: Inhibitory effect against porcine Endothelin B receptor
T2 sequence (P35463 whole entry): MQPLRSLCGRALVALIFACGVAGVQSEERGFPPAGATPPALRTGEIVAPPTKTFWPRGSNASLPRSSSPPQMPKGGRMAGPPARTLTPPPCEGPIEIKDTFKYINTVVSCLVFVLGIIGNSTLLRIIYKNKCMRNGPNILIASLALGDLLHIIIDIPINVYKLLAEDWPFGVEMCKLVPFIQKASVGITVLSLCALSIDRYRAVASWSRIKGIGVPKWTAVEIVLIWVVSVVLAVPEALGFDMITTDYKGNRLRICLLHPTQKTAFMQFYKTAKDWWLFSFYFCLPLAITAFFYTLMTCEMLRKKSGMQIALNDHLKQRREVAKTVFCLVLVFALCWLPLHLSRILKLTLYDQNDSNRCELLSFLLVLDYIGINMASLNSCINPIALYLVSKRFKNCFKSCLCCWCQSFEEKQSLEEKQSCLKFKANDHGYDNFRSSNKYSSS

Endothelin-1 receptor [4] = biological target: T1, Endothelin-1 receptor; assay: Inhibitory effect against porcine ET-A receptor
Method in brief: (§1)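 [125I]ET-1 displacement from porcine aortic smooth muscle membranes, which are rich in ETA receptors. The IC50 is taken at the high-affinity sites and averaged over more than three independent experiments. The protocol follows an earlier report.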

Endothelin-1 receptor [5] = biological target: T3, Endothelin-1 receptor (Homo sapiens, UniProt P25101); assay: Inhibitory effect against Human ET-A receptor
T3 sequence (P25101 whole entry): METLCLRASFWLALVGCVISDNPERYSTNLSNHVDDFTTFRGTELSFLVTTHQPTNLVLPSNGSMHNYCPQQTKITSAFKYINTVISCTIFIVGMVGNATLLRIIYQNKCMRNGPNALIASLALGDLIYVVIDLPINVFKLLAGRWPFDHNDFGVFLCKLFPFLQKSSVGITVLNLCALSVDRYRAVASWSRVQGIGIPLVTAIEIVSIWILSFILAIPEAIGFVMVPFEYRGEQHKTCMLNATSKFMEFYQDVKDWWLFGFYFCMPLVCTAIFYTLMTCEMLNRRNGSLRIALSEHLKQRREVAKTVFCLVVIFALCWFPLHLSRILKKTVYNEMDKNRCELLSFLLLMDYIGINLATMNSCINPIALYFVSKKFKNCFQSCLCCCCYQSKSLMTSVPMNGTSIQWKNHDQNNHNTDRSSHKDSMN
Method in brief: (§2)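 Competition binding of 12 pM [125I]ET-1 to membranes from human neuroblastoma SK-N-MC cells (ETA) or Girardi heart cells (ETB), with increasing test compound, in 50 mM Tris/HCl pH 7.4 with protease inhibitors, 1 mM EDTA and 0.3% BSA. Incubated 4 h at 25 °C, filtered, washed, gamma-counted. Nonspecific binding defined with 0.2 μM ET-1. Values are the average of two independent experiments.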

[6] = biological target: T4, Endothelin receptor type B (Homo sapiens, UniProt P24530); assay: Inhibitory effect against Human Endothelin B receptor
T4 sequence (P24530 whole entry): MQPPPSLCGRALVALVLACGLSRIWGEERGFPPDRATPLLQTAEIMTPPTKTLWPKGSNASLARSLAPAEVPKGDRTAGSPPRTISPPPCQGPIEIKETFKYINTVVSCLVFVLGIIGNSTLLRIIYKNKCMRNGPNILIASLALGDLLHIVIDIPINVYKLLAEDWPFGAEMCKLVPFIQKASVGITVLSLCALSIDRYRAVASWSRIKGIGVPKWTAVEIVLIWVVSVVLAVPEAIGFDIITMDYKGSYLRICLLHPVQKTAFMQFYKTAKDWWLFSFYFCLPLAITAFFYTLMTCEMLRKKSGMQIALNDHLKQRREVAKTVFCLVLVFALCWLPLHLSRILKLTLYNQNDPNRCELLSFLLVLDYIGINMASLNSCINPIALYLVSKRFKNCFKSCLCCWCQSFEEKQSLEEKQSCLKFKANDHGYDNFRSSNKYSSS

Endothelin-1 receptor [7] = biological target: T3, Endothelin-1 receptor; assay: Inhibitory effect against Human Endothelin A receptor; method in brief: as §2
Endothelin-1 receptor [8] = biological target: T1, Endothelin-1 receptor; assay: Inhibitory effect against porcine Endothelin A receptor; method in brief: as §1

Structure (SMILES)	IC50 max (Endothelin-1 receptor [2]) [nM]	also measured
CC(C)C[C@@H]1NC(=O)[C@@H](c2cccs2)NC(=O)[C@@H]2CCCN2C(=O)[C@@H](CC(=O)O)NC(=O)[C@@H](Cc2c[nH]c3ccccc23)NC1=O (single isomer, unassigned)	3	solubility [1]: 4000 µg/mL (≈ 6.15 mM); Kb (Sus scrofa): 7.94 nM; IC50 [3]: 19000 nM; IC50 (Endothelin-1 receptor [4]): 3 nM; IC50 (Endothelin-1 receptor [5]): 1.2 nM; IC50 [6]: 55000 nM
CC(C)C[C@@H]1NC(=O)[C@@H](C(C)C)NC(=O)[C@@H]2CCCN2C(=O)[C@@H](CC(=O)O)NC(=O)[C@@H](Cc2c[nH]c3ccccc23)NC1=O (single isomer, unassigned)	22	S ([1]; buffer): > 1000 mg/mL; IC50 (Endothelin-1 receptor [7]): 8.3 nM; Kb (Sus scrofa): 39.8 nM
CC(C)C[C@@H]1NC(=O)[C@@H](C(C)C)NC(=O)[C@H](C)NC(=O)[C@@H](CCC(=O)O)NC(=O)[C@@H](Cc2c[nH]c3ccccc23)NC1=O (single isomer, unassigned)	3000	–
CC(C)[C@H]1NC(=O)[C@H](C)NC(=O)[C@@H](CC(=O)O)NC(=O)[C@@H](Cc2c[nH]c3ccccc23)NC(=O)[C@H](CC2CCCCC2)NC1=O (single isomer, unassigned)	5600	–
CC(C)C[C@@H]1NC(=O)[C@@H](C(C)C)NC(=O)[C@H](CCCCN)NC(=O)[C@@H](CC(=O)O)NC(=O)[C@@H](Cc2c[nH]c3ccccc23)NC1=O (single isomer, unassigned)	200	–
CC(C)C[C@@H]1NC(=O)[C@@H](C(C)C)NC(=O)[C@@H]2CCCCN2C(=O)[C@@H](CC(=O)O)NC(=O)[C@@H](Cc2c[nH]c3ccccc23)NC1=O	13	–
CC(C)[C@H]1NC(=O)[C@H](C)NC(=O)[C@@H](CC(=O)O)NC(=O)[C@@H](Cc2c[nH]c3ccccc23)NC(=O)[C@@H]2CCCN2C1=O (single isomer, unassigned)	8500	–
CC(C)C[C@@H]1NC(=O)[C@@H](C(C)C)NC(=O)C(C)(C)NC(=O)[C@@H](CC(=O)O)NC(=O)[C@@H](Cc2c[nH]c3ccccc23)NC1=O (single isomer, unassigned)	330	–
CC(C)C[C@@H]1NC(=O)[C@@H]([C@H](C)O)NC(=O)[C@H](C)NC(=O)[C@@H](CC(=O)O)NC(=O)[C@@H](Cc2c[nH]c3ccccc23)NC1=O	4200	–
CC(C)C[C@@H]1NC(=O)[C@@H](C2CCCC2)NC(=O)[C@@H]2CCCN2C(=O)[C@@H](CC(=O)O)NC(=O)[C@@H](Cc2c[nH]c3ccccc23)NC1=O (single isomer, unassigned)	4	solubility [1]: > 100000 µg/mL; Kb (Sus scrofa): 31.6 nM; IC50 [3]: 4800 nM; IC50 (Endothelin-1 receptor [4]): 4 nM; IC50 (Endothelin-1 receptor [5]): 3.4 nM; IC50 [6]: 21000 nM
CSCC[C@@H]1NC(=O)[C@@H](CC(=O)O)NC(=O)[C@@H](Cc2c[nH]c3ccccc23)NC(=O)[C@H](CC(C)C)NC(=O)[C@@H](C(C)C)NC1=O (single isomer, unassigned)	130	–
CC(C)C[C@@H]1NC(=O)[C@@H](c2ccccc2)NC(=O)[C@@H]2CCCN2C(=O)[C@@H](CC(=O)O)NC(=O)[C@@H](Cc2c[nH]c3ccccc23)NC1=O (single isomer, unassigned)	24	–
CC(C)C[C@@H]1NC(=O)[C@@H](C(C)C)NC(=O)[C@H](CS(=O)(=O)O)NC(=O)[C@@H](CC(=O)O)NC(=O)[C@@H](Cc2c[nH]c3ccccc23)NC1=O (single isomer, unassigned)	140	–
CC[C@H](C)[C@H]1NC(=O)[C@@H]2CCCN2C(=O)[C@@H](CC(=O)O)NC(=O)[C@@H](Cc2c[nH]c3ccccc23)NC(=O)[C@H](CC(C)C)NC1=O	12	–
CC[C@@H](C)[C@H]1NC(=O)[C@@H]2CCCN2C(=O)[C@@H](CC(=O)O)NC(=O)[C@@H](Cc2c[nH]c3ccccc23)NC(=O)[C@H](CC(C)C)NC1=O	64	–

Continued, in another order:

IC50 max (Endothelin-1 receptor [2]) [nM]	Structure (SMILES)	also measured
180	CC(C)C[C@@H]1NC(=O)[C@@H](C(C)C)NC(=O)[C@H](CC(=O)O)NC(=O)[C@@H](CC(=O)O)NC(=O)[C@@H](Cc2c[nH]c3ccccc23)NC1=O (single isomer, unassigned)	–
> 100000	CC(C)C[C@@H]1NC(=O)[C@@H](C(C)C)NC(=O)[C@H](C)NC(=O)[C@@H](CCC(=O)O)NC(=O)[C@H](Cc2c[nH]c3ccccc23)NC1=O (single isomer, unassigned)	–
440	CC(C)C[C@@H]1NC(=O)[C@@H](C)NC(=O)[C@H](CC(=O)O)NC(=O)[C@H](Cc2c[nH]c3ccccc23)NC(=O)[C@@H](CC(C)C)NC1=O	–
49	CC(C)C[C@@H]1NC(=O)[C@@H](C(C)(C)S)NC(=O)[C@@H]2CCCN2C(=O)[C@@H](CC(=O)O)NC(=O)[C@@H](Cc2c[nH]c3ccccc23)NC1=O (single isomer, unassigned)	–
260	CC(C)C[C@@H]1NC(=O)[C@@H](C)NC(=O)[C@@H]2CCCN2C(=O)[C@@H](CC(=O)O)NC(=O)[C@@H](Cc2c[nH]c3ccccc23)NC1=O (single isomer, unassigned)	–
150	CC(C)C[C@@H]1NC(=O)[C@@H](C(C)C)NC(=O)[C@H](Cc2c[nH]c3ccccc23)NC(=O)[C@@H](CC(=O)O)NC(=O)[C@@H](Cc2c[nH]c3ccccc23)NC1=O (single isomer, unassigned)	–
1400	CC[C@H](C)[C@H]1NC(=O)[C@H](C)NC(=O)[C@@H](CCC(=O)O)NC(=O)[C@@H](Cc2c[nH]c3ccccc23)NC(=O)[C@H](CC(C)C)NC1=O (HELM PEPTIDE1{A.[CC[C@H](C)[C@@H](N[*:1])C(=O)[*:2]].L.[dW].[dE]}$PEPTIDE1,PEPTIDE1,1:R1-5:R2$$$V2.0)	IC50 (Endothelin-1 receptor [8]): 1400 nM; solubility [1]: 210 µg/mL (≈ 0.343 mM); IC50 (Endothelin-1 receptor [7]): 590 nM; IC50 [3]: > 100000 nM; IC50 [6]: > 100000 nM
120	CCCC[C@H]1NC(=O)[C@@H]2CCCN2C(=O)[C@@H](CC(=O)O)NC(=O)[C@@H](Cc2c[nH]c3ccccc23)NC(=O)[C@H](CC(C)C)NC1=O (single isomer, unassigned)	–
21	CC(C)C[C@@H]1NC(=O)[C@@H](C(C)C)NC(=O)[C@@H]2CCCN2C(=O)[C@@H](CS(=O)(=O)O)NC(=O)[C@@H](Cc2c[nH]c3ccccc23)NC1=O (single isomer, unassigned)	IC50 (Endothelin-1 receptor [8]): 21 nM; solubility [1]: > 10000 µg/mL; IC50 (Endothelin-1 receptor [7]): 30 nM; Kb (Sus scrofa): 39.8 nM; IC50 [3]: 30000 nM; IC50 [6]: > 100000 nM
62	CCCC[C@@H]1NC(=O)[C@@H](C(C)C)NC(=O)[C@@H]2CCCN2C(=O)[C@@H](CC(=O)O)NC(=O)[C@@H](Cc2c[nH]c3ccccc23)NC1=O (single isomer, unassigned)	–
390	COC(=O)C[C@H]1NC(=O)[C@@H](Cc2c[nH]c3ccccc23)NC(=O)[C@H](CC(C)C)NC(=O)[C@@H](C(C)C)NC(=O)[C@@H]2CCCN2C1=O (single isomer, unassigned)	–
110	CC(C)C[C@@H]1NC(=O)[C@@H](C(C)C)NC(=O)[C@H](C)NC(=O)[C@@H](CC(=O)O)NC(=O)[C@@H](Cc2c[nH]c3ccccc23)NC1=O (single isomer, unassigned)	–
